A word on the inhibition: it is the relative decrease from the control value, in per cent.

The record followed here is ChEMBL document CHEMBL5653631, “A Potent and Selective ULK1 Inhibitor Suppresses Autophagy and Sensitizes Cancer Cells to Nutrient Stress” (iScience, 2018).

In assay [1] the target is Receptor tyrosine-protein kinase erbB-4 (Homo sapiens) (UniProt Q15303). Kind of assay: Inhibition of human recombinant ErbB4 at 15 nM related to control ULK1.
Assay [2] deals with T1, Tyrosine-protein kinase ITK/TSK (Homo sapiens) (UniProt Q08881).
T1 sequence (whole entry): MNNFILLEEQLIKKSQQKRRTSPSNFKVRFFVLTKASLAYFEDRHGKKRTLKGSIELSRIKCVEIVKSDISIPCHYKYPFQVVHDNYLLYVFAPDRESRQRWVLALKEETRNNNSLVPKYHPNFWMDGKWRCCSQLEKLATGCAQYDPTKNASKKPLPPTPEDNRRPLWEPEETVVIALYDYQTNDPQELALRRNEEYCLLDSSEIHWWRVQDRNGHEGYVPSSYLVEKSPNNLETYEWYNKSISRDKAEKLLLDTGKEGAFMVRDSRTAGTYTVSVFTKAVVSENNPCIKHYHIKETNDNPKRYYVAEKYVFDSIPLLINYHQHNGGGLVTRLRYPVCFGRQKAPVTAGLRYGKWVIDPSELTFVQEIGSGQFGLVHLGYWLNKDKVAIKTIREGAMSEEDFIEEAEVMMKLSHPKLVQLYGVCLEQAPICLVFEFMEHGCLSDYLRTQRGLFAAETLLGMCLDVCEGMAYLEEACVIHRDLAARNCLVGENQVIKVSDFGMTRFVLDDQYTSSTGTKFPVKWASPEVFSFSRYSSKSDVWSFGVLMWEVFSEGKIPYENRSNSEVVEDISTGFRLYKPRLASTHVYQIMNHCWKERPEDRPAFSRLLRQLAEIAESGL
Description: Inhibition of human recombinant ITK at 15 nM related to control ULK1.

The target in assay [3] is Fibroblast growth factor receptor 4 (Homo sapiens) (UniProt P22455). Kind of assay: Inhibition of human recombinant FGFR4 at 15 nM related to control ULK1.
In assay [4] the target is Serine/threonine-protein kinase 4 (Homo sapiens) (UniProt Q13043). Description: Inhibition of human recombinant MST1 at 15 nM related to control ULK1.
The target of assay [5] is Serine/threonine-protein kinase MRCK beta (Homo sapiens) (UniProt Q9Y5S2). Kind of assay: Inhibition of human recombinant MRCKb at 40 nM in presence of ATP by radiometric assay relative to control.
Assay [6] has as its target T2, Activin receptor type-1 (Homo sapiens) (UniProt Q04771).
T2 sequence (whole entry): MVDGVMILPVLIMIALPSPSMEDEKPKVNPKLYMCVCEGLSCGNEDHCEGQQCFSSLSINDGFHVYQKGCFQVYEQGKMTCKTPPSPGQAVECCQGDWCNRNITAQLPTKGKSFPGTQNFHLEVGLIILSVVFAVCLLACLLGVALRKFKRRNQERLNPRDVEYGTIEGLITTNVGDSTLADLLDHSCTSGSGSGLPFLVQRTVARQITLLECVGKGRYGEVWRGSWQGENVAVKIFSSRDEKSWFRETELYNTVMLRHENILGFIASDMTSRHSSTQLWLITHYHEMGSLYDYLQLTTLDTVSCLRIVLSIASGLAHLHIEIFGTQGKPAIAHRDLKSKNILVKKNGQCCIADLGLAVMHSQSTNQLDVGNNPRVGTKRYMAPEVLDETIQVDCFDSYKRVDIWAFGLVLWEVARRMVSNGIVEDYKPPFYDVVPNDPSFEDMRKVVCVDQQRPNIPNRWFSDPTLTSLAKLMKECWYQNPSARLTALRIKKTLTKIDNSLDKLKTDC
Description: Inhibition of human recombinant ALK2 at 40 nM in presence of ATP by radiometric assay relative to control. The gist of the method:
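Panel of 327 recombinant human kinases, each assayed in vitro by radiometric activity assay in duplicate at a single inhibitor concentration per compound, chosen with reference to its ULK1 inhibition. Activity remaining was expressed as percent of vehicle control, and percent inhibition was calculated as 100 minus percent activity remaining.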

Assay [7] concerns the target T3, Tyrosine-protein kinase TXK (Homo sapiens) (UniProt P42681).
T3 sequence (whole entry): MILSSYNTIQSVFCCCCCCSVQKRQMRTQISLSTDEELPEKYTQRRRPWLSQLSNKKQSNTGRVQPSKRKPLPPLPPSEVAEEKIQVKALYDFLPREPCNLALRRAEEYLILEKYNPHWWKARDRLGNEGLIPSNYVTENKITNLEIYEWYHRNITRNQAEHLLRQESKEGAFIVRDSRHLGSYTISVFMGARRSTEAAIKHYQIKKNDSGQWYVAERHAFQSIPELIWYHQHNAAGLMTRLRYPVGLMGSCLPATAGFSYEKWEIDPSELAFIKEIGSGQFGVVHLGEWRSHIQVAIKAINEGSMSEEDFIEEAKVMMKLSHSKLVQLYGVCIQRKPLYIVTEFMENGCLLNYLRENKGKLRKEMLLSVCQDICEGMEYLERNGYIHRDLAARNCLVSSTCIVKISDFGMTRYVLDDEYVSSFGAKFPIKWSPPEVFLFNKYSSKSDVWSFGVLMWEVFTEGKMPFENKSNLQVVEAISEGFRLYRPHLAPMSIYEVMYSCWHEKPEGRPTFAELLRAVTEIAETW
Description: Inhibition of human recombinant TXK at 500 nM related to control ULK1.

Assay [8] deals with Receptor-interacting serine/threonine-protein kinase 2 (Homo sapiens) (UniProt O43353). Description: Inhibition of human recombinant RIPK2 at 500 nM related to control ULK1.
For assay [9], the target named is Ephrin type-A receptor 7 (Homo sapiens) (UniProt Q15375). Kind of assay: Inhibition of human recombinant EphA7 at 500 nM in presence of ATP by radiometric assay relative to control.
Ephrin type-A receptor 7 (Homo sapiens), sequence (Q15375 28-998 limits assumed): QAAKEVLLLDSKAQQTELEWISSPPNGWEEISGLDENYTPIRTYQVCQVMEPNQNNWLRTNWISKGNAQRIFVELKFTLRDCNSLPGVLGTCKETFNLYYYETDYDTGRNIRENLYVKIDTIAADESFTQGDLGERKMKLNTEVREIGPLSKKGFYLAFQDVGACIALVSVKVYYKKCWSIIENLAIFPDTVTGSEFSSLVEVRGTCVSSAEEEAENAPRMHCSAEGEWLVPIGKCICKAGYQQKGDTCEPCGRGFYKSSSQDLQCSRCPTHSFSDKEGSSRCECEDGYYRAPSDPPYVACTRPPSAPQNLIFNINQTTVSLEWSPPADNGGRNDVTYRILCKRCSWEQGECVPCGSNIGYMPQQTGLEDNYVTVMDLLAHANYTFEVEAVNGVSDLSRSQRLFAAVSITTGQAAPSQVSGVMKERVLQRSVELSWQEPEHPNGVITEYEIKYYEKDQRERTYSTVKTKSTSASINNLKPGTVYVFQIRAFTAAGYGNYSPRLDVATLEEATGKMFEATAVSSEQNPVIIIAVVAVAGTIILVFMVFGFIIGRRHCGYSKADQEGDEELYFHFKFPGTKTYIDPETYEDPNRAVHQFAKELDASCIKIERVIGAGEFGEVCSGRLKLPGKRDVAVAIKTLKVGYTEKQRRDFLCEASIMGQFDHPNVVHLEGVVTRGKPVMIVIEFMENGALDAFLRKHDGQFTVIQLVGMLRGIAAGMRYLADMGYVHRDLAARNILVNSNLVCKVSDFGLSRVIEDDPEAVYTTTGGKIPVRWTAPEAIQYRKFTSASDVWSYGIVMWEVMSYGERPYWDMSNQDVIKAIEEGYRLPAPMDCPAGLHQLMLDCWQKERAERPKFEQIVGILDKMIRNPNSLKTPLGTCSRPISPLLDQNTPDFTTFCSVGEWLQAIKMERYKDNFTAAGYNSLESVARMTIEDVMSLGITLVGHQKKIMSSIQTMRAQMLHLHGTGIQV

Receptor-interacting serine/threonine-protein kinase 2 (Homo sapiens), sequence (O43353 whole entry): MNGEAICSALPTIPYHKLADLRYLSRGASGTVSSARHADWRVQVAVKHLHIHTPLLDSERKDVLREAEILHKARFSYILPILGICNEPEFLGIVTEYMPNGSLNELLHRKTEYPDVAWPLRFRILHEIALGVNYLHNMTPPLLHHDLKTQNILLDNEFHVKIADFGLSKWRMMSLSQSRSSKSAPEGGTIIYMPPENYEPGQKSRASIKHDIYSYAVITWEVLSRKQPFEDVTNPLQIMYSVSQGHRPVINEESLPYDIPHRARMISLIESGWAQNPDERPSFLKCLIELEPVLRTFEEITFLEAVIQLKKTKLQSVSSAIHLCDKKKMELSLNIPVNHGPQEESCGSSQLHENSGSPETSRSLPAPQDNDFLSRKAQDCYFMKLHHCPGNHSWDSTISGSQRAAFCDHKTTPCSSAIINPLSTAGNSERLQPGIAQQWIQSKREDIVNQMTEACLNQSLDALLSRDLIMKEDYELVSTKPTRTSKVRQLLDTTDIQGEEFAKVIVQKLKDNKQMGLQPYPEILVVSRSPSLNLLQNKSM
Serine/threonine-protein kinase 4 (Homo sapiens), sequence (Q13043 whole entry, looked up): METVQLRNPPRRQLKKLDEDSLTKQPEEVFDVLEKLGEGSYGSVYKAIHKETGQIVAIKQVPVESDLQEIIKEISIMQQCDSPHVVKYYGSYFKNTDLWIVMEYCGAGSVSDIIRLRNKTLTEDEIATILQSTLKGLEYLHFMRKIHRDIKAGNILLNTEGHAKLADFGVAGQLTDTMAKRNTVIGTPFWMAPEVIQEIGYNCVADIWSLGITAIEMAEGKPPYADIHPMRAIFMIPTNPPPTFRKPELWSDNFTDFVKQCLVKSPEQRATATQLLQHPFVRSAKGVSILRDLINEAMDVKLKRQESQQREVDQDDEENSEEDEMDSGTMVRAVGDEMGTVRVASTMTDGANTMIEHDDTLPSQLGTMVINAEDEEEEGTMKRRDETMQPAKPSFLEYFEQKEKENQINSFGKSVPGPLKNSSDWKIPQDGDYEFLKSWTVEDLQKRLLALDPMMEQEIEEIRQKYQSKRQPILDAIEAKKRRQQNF
Receptor tyrosine-protein kinase erbB-4 (Homo sapiens), sequence (Q15303 whole entry): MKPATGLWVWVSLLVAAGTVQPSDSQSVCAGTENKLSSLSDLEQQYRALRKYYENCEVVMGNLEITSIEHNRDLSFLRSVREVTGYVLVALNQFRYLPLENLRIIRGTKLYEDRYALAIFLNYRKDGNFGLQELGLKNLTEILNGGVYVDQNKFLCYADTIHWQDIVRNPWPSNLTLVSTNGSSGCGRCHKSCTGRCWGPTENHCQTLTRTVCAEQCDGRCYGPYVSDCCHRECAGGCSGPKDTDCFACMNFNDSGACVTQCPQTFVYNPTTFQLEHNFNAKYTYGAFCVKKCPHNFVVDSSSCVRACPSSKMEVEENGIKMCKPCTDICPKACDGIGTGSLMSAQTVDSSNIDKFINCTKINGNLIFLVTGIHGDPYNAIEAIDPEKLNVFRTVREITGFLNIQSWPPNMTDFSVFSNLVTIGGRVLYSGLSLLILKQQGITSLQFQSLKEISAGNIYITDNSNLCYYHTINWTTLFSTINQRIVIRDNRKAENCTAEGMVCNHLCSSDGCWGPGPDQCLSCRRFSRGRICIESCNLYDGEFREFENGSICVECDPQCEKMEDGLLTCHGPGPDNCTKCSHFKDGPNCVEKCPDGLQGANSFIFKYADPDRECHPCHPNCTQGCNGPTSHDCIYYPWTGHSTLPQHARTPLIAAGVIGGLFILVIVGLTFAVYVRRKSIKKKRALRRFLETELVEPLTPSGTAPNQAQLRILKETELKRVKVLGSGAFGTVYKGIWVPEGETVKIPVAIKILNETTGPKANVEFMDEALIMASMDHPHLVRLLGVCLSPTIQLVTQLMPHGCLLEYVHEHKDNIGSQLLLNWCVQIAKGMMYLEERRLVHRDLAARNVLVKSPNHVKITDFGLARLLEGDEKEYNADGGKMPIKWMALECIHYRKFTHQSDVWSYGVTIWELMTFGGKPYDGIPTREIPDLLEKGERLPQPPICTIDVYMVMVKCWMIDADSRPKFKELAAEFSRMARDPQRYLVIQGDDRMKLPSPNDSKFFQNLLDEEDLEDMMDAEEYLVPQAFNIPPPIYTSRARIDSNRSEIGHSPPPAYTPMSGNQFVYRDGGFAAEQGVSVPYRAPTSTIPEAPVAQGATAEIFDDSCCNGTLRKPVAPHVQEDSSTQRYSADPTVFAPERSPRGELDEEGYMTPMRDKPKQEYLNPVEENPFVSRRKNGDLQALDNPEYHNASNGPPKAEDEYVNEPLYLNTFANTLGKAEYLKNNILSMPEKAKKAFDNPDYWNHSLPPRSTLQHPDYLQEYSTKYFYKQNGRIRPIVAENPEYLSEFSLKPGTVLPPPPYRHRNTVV
Serine/threonine-protein kinase MRCK beta (Homo sapiens), sequence (Q9Y5S2 whole entry): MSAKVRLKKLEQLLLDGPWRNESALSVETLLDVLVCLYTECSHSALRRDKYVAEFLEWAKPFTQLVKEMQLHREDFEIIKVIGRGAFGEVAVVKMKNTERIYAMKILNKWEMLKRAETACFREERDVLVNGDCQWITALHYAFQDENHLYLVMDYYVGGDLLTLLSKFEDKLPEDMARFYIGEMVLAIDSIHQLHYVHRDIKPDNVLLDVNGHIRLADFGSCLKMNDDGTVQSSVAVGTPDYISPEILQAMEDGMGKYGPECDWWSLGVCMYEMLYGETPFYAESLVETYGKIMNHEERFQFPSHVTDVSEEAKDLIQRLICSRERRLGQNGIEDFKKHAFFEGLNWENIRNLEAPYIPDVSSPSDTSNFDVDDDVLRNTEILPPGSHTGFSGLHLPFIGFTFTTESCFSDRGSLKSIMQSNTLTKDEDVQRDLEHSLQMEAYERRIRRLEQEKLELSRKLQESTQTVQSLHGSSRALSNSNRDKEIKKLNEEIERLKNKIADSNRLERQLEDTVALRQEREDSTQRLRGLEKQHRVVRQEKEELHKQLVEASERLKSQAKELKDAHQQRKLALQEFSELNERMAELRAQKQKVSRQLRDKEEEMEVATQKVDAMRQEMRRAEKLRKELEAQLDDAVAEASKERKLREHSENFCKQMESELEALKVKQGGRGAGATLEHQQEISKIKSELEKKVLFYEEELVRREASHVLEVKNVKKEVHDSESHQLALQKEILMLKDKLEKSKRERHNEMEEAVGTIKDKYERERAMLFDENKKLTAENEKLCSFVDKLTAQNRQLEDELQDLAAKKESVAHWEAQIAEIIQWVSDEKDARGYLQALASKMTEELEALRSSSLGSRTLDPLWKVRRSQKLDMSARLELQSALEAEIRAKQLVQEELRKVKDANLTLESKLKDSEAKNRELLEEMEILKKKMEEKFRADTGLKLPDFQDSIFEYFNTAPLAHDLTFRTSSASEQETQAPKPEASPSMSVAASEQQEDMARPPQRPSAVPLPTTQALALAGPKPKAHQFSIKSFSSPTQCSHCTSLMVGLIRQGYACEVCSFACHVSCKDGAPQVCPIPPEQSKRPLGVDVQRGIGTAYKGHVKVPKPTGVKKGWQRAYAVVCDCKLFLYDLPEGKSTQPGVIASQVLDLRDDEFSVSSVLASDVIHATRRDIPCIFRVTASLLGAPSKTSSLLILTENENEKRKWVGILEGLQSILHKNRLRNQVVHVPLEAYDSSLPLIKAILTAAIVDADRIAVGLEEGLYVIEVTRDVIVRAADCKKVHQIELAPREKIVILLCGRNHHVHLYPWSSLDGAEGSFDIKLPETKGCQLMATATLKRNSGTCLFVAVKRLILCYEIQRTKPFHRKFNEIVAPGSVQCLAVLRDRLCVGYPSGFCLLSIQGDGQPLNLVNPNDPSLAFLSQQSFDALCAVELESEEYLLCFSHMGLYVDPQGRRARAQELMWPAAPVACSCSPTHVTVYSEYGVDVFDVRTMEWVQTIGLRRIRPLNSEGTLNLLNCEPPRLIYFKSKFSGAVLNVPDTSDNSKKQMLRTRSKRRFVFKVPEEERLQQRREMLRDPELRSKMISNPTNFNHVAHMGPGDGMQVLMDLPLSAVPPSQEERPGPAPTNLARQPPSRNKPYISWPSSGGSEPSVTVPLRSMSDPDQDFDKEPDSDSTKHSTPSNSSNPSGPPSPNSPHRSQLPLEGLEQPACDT

`CC(C)[C@H](NC(=O)c1cc(-c2cnn3cc(-c4ccc(OCCN5CCCCC5)cc4)cnc23)cs1)C(F)(F)F`: the fold change (FC) in assay [1] was 0; in [2], 0.05; in assay [3], 0; in assay [4] it was 0.03.

Turning to `O=C(N[C@@H](C1CC1)C(F)(F)F)c1cc(-c2cnn3cc(-c4ccc(F)cc4)cnc23)cs1`, the inhibition in assay [5] was found to be 5%; in assay [6], 56%.

Regarding `CNC(=O)c1ccccc1Oc1nc(Nc2cc(OC)c(OC)c(OC)c2)ncc1Br`, the fold change (FC) in assay [7] worked out at 0.23; in assay [8] it was 0. Also, the inhibition in assay [9] was determined as 0%.
